# Screens (PubChem BioAssay)
# Most compounds without a hit are left out; they make up all but 3.7% or so of the library.
# KCNK9 block = blocks the human KCNK9 two-pore domain potassium channel. 310,000 tested, 1.2% active. Q9NPC2. AID 488922. HEK293 KCNK9, FluxOR thallium flux fluorescence; active compounds read low. B-score at 10 µM;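 active = ratio B-score over 3 SD below the library mean, with starting fluorescence within 5 SD of its mean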;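 also: negative B-score means less thallium flux so channel inhibition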
# KCNK3 block = human KCNK3 channel inhibition, primary screen. O14649. CHO-KCNK3 thallium flux, FluxOR fluorescence; active compounds read low. B-score at 10 µM. 340,000 tested, 0.84% active. AID 602410;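 active = B-score under library mean minus 4 SD, starting fluorescence ratio at most library mean plus 5 SD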;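 also: more negative B-score means stronger inhibition of thallium flux through KCNK3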
# KCNQ1 block = human KCNQ1 channel inhibition. CHO-K1 KCNQ1, FluxOR thallium flux fluorescence; active compounds read high. B-score at 10 µM. 310,000 tested, 1.3% active;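 active = compounds whose thallium flux B-score, printed positive for inhibition, exceeds three library SD while starting fluorescence stays within three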;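 also: channel opened by potassium depolarization with thallium stimulus after 20 min compound exposure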
# Target sequence (P51787 whole entry, looked up): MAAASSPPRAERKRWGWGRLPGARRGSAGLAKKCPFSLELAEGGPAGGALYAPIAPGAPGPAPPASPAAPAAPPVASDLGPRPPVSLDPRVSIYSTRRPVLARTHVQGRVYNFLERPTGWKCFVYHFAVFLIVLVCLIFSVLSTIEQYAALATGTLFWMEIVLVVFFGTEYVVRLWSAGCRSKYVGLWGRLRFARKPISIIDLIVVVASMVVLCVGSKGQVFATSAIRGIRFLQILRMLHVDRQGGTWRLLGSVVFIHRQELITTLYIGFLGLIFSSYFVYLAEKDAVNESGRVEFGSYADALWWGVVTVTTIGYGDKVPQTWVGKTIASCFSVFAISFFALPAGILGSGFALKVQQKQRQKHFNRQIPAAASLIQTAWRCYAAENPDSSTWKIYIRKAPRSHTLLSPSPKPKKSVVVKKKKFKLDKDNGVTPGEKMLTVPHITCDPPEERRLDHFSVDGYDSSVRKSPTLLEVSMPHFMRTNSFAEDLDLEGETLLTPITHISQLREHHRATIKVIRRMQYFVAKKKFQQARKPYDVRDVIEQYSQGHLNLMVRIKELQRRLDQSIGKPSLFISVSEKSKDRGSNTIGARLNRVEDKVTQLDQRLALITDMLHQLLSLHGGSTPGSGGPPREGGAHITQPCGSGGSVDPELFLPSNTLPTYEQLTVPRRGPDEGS
# hERG rescue = shields human hERG channel from block by proarrhythmic agents. 310,000 tested, 0.51% active. AID 1511. Q12809. CHO-hERG, FluxOR thallium flux, dofetilide IC70 present. activation (rescue from dofetilide block), less the hit threshold, % at 10 µM;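 active = activation above the mean of controls blocked by dofetilide plus 5 SD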;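 also: thallium influx through hERG after potassium depolarization seen as dye fluorescence rise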
# KCNQ1 act = potentiates or activates the human KCNQ1 potassium channel; P51787; B-score at 10 µM; 310,000 tested, 0.35% active; CHO-K1 KCNQ1, thallium flux FluxOR fluorescence; active compounds read high;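 active = fluorescence ratio B-score, a plate-corrected score, at least three library SD, with initial intensity B-score within 5 SD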
#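 Assay system: stable KCNQ1 CHO-K1 line; medium: assay buffer, equal DMSO in all wells; timing: 90 min dye loading and 20 min compound exposure, both at room temperature; technique: kinetic FluxOR thallium fluorescence, 10-s 1-Hz baseline, 110-s post-stimulus read; read-out basis: B score of baseline-normalized fluorescence ratio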
# Kir21 block = inhibitors of mouse Kir2.1 inward-rectifier potassium channel | P35561 | HEK293-Kir2.1, FluxOR thallium flux fluorescence; active compounds read low | B-score at 10 µM | 310,000 tested, 0.85% active | AID 1672;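 active = fluorescence ratio B-score at or below minus 3 SD of library scores, with starting-brightness B-score within 2 SD, cut at about -4.2 in these data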;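 also: channel flux triggered by added potassium and thallium sulfate stimulus; B-score of peak minus minimum fluorescence over baseline after thallium stimulus; more negative B-score means stronger Kir2.1 block with less thallium influx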
# KCNK3 confirm = human KCNK3 channel inhibition, confirmation assay | shares compounds with KCNK3 block | 2,400 tested, 99% active | ratio percent of control, % at 10 µM | CHO-KCNK3 thallium flux, FluxOR fluorescence; 0% buffer, 100% carvedilol maximal block;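 active = ratio percent of control, averaged over triplicates, above buffer control mean plus 5 SD, cut at about 64% in these data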;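 also: ratio is the fluorescence rise from min to max over baseline after thallium stimulus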
# KCNK3 noninduced = counter-screen for KCNK3 inhibitors: effect in non-induced cells; non-induced KCNK3 parental cells, FluxOR thallium flux; active compounds read low; AID 651747; thallium flux ratio (lower = more inhibition) at 10 µM; shares compounds with KCNK3 block; 2,400 tested, 40% active;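 active = thallium flux ratio, averaged over three wells, more than 5 SD below the buffer control mean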;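 also: host cells are CHO cells without KCNK3 induction; ratio is peak minus trough fluorescence over baseline then normalized to buffer controls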
# Numbers without * were called inactive; i = inactive; / = no result given.
SMILES,KCNK9 block,KCNK3 block,KCNQ1 block,hERG rescue,KCNQ1 act,Kir21 block,KCNK3 confirm,KCNK3 noninduced
CC[C@@]1(C(=O)OC)N[C@H](CN(C)C(=O)Nc2ccc(Cl)cc2)[C@@H]2C(=O)N(Cc3ccccc3)C(=O)[C@@H]21,/,i,/,/,/,/,/,/
CCOc1cccc(C(=O)Nc2cccc(-c3nnc(-c4ccccc4)o3)c2)c1,i,-11*,i,-3,i,-1.8,121*,0.14*
CC1CCCCC1NC(=O)Cn1cnc2sccc2c1=O (stereo not drawn),/,i,/,/,/,/,/,/
Cc1ccc(NS(=O)(=O)c2ccc(-c3cnc(C4CC4)o3)cc2)c(C)c1,i,-10*,i,-6,i,0.68,132*,0.14*
O=c1cc(NCc2ccccc2)[nH]c(=O)[nH]1,i,i,i,-4,i,0.75,/,/
N#Cc1cc2cc3ccccc3nc2n2c(=O)c3ccccc3nc12,i,-9.6*,i,-9,i,-2.5,122*,0.12*
COc1ccc(Cl)cc1NC(=O)CN(C)C(=O)c1cc(-c2ccncc2)nc2ccccc12,i,-9.2*,i,-20,i,-0.25,120*,0.14*
COc1ccccc1CNC(=O)Cc1csc(NC(=O)Nc2ccccc2OC)n1,i,-8.7*,i,-14,i,-0.33,99*,i
FC(F)(F)C1=Nc2cccc3cccc(c23)N1,/,-13*,/,/,/,/,127*,0.11*
Cc1onc(-c2c(Cl)cccc2Cl)c1C(=O)c1ccc(F)cc1,i,i,i,-8,i,-2.2,/,/
COc1ccc(COCC(O)CN2CCN(S(=O)(=O)c3c(F)cccc3F)CC2)cc1OC (stereo not drawn),/,i,/,/,/,/,/,/
C/C(=C\C(=O)c1ccc(Cl)cc1)NCc1ccc2c(c1)OCO2,i,-9.8*,i,-6,i,-0.72,84*,0.16*
Oc1ccc(/C=C/c2ccc3cccc(O)c3n2)cc1Br,i,-11*,i,-11,i,0.75,135*,0.12*
COc1ccc(CN(C)C(=O)CNC(=O)Cc2cccc3ccccc23)c(OC)c1OC,i,i,i,-6,i,-0.09,/,/
O=C1OC(c2cccs2)=N/C1=C\c1ccc(-c2ccccc2Cl)o1,-7.9*,i,i,-21,i,-2.9,141*,0.11*
CC(C)(C)c1ccc(Cn2nnc3c(=O)[nH]c(C4CCN(C(=O)c5ccco5)CC4)nc32)cc1,i,-8.9*,i,-5,i,1.3,122*,0.15*
Cc1ccc(NC(=O)c2cccc3c2-c2ccccc2C3=O)cc1C,i,-9.3*,i,-11,i,-1.7,108*,i
Cc1ccc(COCCN2CCN(S(=O)(=O)c3ccc(C)cc3)CCC2=O)cc1,i,i,i,-5,i,0.07,/,/
COc1ccc(CN(C)C(=O)c2ccc(Oc3ccccc3)cc2)cc1F,i,i,i,-13,i,0.98,/,/
CCOc1ccccc1NC(=O)N1CCc2ccccc2C1,i,-9*,i,-15,i,0.91,84*,i
COc1ccc(CNC(=O)COC(=O)CCN2C(=O)C3CC=CCC3C2=O)cc1OC (stereo not drawn),/,i,/,/,/,/,/,/
COc1ccc(N2CCN(CC(=O)Nc3ccc(C)cc3)CC2)cc1,i,i,i,-3,i,1.8,/,/
O=C(NCC(=O)N1CCN(c2ncccn2)CC1)c1ccccc1OC(F)F,/,i,/,/,/,/,/,/
O=C(COC(=O)CCCSc1nc2ccccc2[nH]1)Nc1ccc(Cl)cc1,i,i,i,-15,i,0.66,/,/
O=C(CSc1nc2ccccc2[nH]1)N1CCCCC1,i,i,i,-4,i,0.03,/,/
SMILES,KCNK9 block,KCNK3 block,KCNQ1 block,hERG rescue,KCNQ1 act,Kir21 block,KCNK3 confirm,KCNK3 noninduced
CCOC(=O)c1ccc(Oc2ccc(C(F)(F)F)cn2)cc1,i,i,i,-4,i,2.3,/,/
CCOC(=O)Cc1csc(NC(=S)NC(=O)c2ccc([N+](=O)[O-])cc2)n1,i,i,i,-9,i,1.8,/,/
CCCN(C(=O)CSc1ncccn1)C1CCS(=O)(=O)C1 (stereo not drawn),/,i,/,/,/,/,/,/
COc1ccc(OC)c(NC(=O)c2ccc(OC3CSC3)cc2)c1,i,-9.1*,i,-5,i,-1.6,102*,i
Cc1c(C(=O)N2CCN(c3ccc(C(F)(F)F)cn3)CC2)oc2ccccc12,i,-12*,i,-7,i,-0.38,135*,0.15*
COC(=O)c1ccccc1NC(=O)c1ccc(F)cc1,i,i,i,-5,i,-0.13,/,/
Cc1ccc2nc(-c3ccccc3)cc(C(=O)N(C)CC(=O)Nc3ccccc3Br)c2c1,i,-14*,i,-19,i,-0.31,110*,i
CCOc1ccc(NC(=S)N(CCc2c(C)[nH]c3ccc(C)cc23)Cc2cccnc2)cc1,i,-9.9*,i,-8,i,0.1,92*,0.14*
C=CCn1c(SCC(=O)c2cccs2)nc2sc(CC)cc2c1=O,i,-11*,i,-9,i,0.04,128*,i
Cc1sc(NC(=O)c2ccco2)nc1-c1ccc2c(c1)CC(C)N2C(=O)C1CC1 (stereo not drawn),i,-9.4*,6*,-20,i,-1.2,101*,i
O=C(COc1cccc(NC(=O)c2cccc([N+](=O)[O-])c2)c1)c1ccc(Br)cc1,i,-11*,i,-3,i,0.47,96*,0.15*
N#CCC(=O)N/N=C/c1c(-c2ccccc2)n(-c2ccccc2)c2ccccc12,i,-9.6*,i,-7,i,-0.12,97*,i
Cc1ccc(Nc2cc(C)c3c(O)cccc3n2)cc1C,i,i,i,-16,i,-1.8,/,/
CCn1c(SCC(=O)Nc2oc(-c3ccccc3)c(-c3ccccc3)c2C#N)nnc1-c1ccncc1,i,-9.3*,i,-11,i,0.73,118*,0.14*
COc1ccc(-c2csc(N(CC3CCCO3)C(=O)c3ccccc3)n2)cc1 (stereo not drawn),i,-8.9*,i,-10,i,-0.33,89*,i
COc1ccc(NC(=O)COC(=O)c2c3c(nc4ccccc24)CCCC3)cc1Cl,-9.7*,-9.1*,i,-6,i,-0.54,120*,0.15*
